# Results pooled from the literature.
# Protocols differ between the studies behind these lines.
# Organism: Staphylococcus aureus
# Read-out: microbial killing
Structure (SMILES),technique,strain,time,notes,MBC
O=C1NC(=S)N/C1=C\c1c2ccccc2c(-c2ccc(N(c3ccccc3)c3ccccc3)cc2)c2ccccc12,broth dilution,ATCC43300,,,> 1000 µg/mL
CCOC(=O)c1c(N)csc1-c1cn(-c2ccccc2)nc1-c1ccc(C)cc1,broth dilution,,,,0.125 µg/mL
CC(=O)NC[C@H]1CN(c2ccc(N3CCOCC3)c(F)c2)C(=O)O1,broth dilution,MRSA NRS119,,drug-resistant strain,64 µM
O=C(O)CN1C(=O)/C(=C/c2c3ccccc3c(-c3ccc(N(c4ccccc4)c4ccccc4)cc3)c3ccccc23)NC1=S,broth dilution,ATCC6538,,,> 1000 µg/mL
COc1c(C)c(OC)c2c(c1C)OC(c1ccccc1)CC2=O (centres unmarked),broth dilution,ATCC25923,,,> 5000 µg/mL
CCn1cc(C(=O)O)c(=O)c2cc(F)c(N3CCNCC3)cc21,broth dilution,ATCC6538,,,2 µM
O=[N+]([O-])c1ccc(-c2nc3cccc(O)c3[nH]2)o1,,ATCC33591,,,2 µg/mL
COc1c(C)c(OC(=O)c2ccccc2)c(C)c(O)c1C(=O)/C=C/c1ccccc1,broth dilution,ATCC25923,,,> 5000 µg/mL
CCCCCCCCCCCCCC#CC(=O)O,,,,,7.8 µg/mL
CCCCCOc1c(OC)cc(NC(C)CCCNC(=S)NCCCC(C)Nc2cc(OC)c(OCCCCC)c3c(CC)ccnc23)c2nccc(CC)c12.Cl.Cl (centres unmarked),,ATCC43300 MRSA,,drug-resistant strain,10 to 20 µg/mL
O=C1NC(=S)N/C1=C\c1ccc(-c2ccc(N(c3ccccc3)c3ccccc3)cc2)cc1,broth dilution,ATCC6538,,,> 1000 µg/mL
C=CCOc1c(C)c(O)c(C(=O)/C=C/c2ccccc2)c(OC)c1C,broth dilution,ATCC25923,,,> 5000 µg/mL
COc1cc(NC(C)CCCNC(=O)c2ccncc2C(=O)NCCCC(C)Nc2cc(OC)cc3ccc(C(C)(C)C)nc23)c2nc(C(C)(C)C)ccc2c1.Cl (centres unmarked),,ATCC43300 MRSA,,drug-resistant strain,10 to 20 µg/mL
O=C(O)CN1C(=O)/C(=C/c2c3ccccc3c(-c3ccc(N(c4ccccc4)c4ccccc4)cc3)c3ccccc23)SC1=S,broth dilution,ATCC43300,,,> 1000 µg/mL
Cc1c(NC(=O)CC2=NC(=O)CS2)c(=O)n(-c2ccccc2)n1C,broth dilution,,,,1 µg/mL
COc1c(C)c(OCc2ccccc2)c(C)c(O)c1C(=O)/C=C/c1ccccc1,broth dilution,ATCC25923,,,> 5000 µg/mL
O=C1NC(=S)S/C1=C\c1ccc(-c2ccc(N(c3ccccc3)c3ccccc3)cc2)c2ccccc12,broth dilution,ATCC43300,,,> 1000 µg/mL
CCCCCCCCCC(=O)Oc1c(C)c(O)c(C(=O)/C=C/c2ccccc2)c(OC)c1C,broth dilution,ATCC25923,,,> 5000 µg/mL
CC1CCN(CCCN2/C(=C/c3cc[n+](C)c4ccccc34)Sc3ccccc32)CC1.[I-],,ATCC29213,,,16 µg/mL
COc1c(C)c(OS(=O)(=O)c2ccc3ccccc3c2)c(C)c(OS(=O)(=O)c2ccc3ccccc3c2)c1C(=O)/C=C/c1ccccc1,broth dilution,ATCC25923,,,> 5000 µg/mL
O=c1[nH]cc(F)c(=O)[nH]1,broth dilution,,48 h,,1 µg/mL
O=C(O)CN1C(=O)/C(=C/c2ccc(-c3ccc(N(c4ccccc4)c4ccccc4)cc3)cc2)NC1=S,broth dilution,ATCC6538,,,3.9 µg/mL
COc1c(C)c(OC(=O)c2ccc(C)cc2)c(C)c(O)c1C(=O)/C=C/c1ccccc1,broth dilution,ATCC25923,,,> 5000 µg/mL
